Measurements reported in ChEMBL document CHEMBL3865805, “Discovery and antiplatelet activity of a selective PI3Kβ inhibitor (MIPS-9922)” (Eur J Med Chem, 2016).
In brackets after ≈: the same amount, converted by molar mass. Activity calls are given as the source filed them. No cut-off for these calls is given here.

Experiments:
Mus musculus [1] = assay: Antithrombosis activity in C57BL/6 mouse model of electrolytic injury induced occlusive thrombus formation assessed as prevention of arterial thrombi formation by measuring effect on carotid artery blood flow volume at 2.5 mg/kg, iv administered through bolus prior to electrolytic injury measured after 60 mins; type: functional, organism-based
Method in brief: (§1)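 Electrolytic injury to the mouse carotid artery; 2.5 mg/kg given iv in saline (n = 8) against saline control (n = 8). Carotid blood flow (ml/min per 100 g body weight) monitored after injury, and flow volume taken as area under the curve over the 60-min period; mean ± S.E.M.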

Mus musculus [2] = assay: Antithrombosis activity in C57BL/6 mouse model of electrolytic injury induced occlusive thrombus formation assessed as prevention of arterial thrombi formation by measuring effect on rate of carotid artery blood flow at 2.5 mg/kg, iv administered through bolus prior to electrolytic injury; type: functional, organism-based; method in brief: as §1
[3] = molecular target: T1, Proteinase-activated receptor 1 (Homo sapiens) (UniProt P25116); assay: Inhibition of PAR1 in human washed platelets assessed as suppression of TRAP-induced integrin alpha2bbeta3 activation preincubated for 5 mins followed by TRAP stimulation after 10 mins by OG-FNG-based FACS analysis
T1 sequence (whole entry): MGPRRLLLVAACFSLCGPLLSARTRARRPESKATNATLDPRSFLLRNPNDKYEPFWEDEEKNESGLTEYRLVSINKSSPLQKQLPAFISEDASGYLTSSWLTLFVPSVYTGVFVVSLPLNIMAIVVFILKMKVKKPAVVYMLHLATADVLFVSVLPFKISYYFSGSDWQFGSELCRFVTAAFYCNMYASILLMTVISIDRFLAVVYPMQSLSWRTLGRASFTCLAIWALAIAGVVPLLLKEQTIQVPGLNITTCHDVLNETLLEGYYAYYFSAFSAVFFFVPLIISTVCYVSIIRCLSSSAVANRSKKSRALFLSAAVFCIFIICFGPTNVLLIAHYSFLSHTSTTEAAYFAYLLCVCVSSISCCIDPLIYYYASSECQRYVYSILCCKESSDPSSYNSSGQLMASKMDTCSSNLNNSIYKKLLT
Method in brief: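 Washed human platelets stimulated with TRAP at 0.5–1 µM, chosen by donor response. αIIbβ3 activation read as Oregon-Green fibrinogen binding by flow cytometry. DMSO 0.25% control set as 100%. n = 4-7, mean ± SEM.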

albumin = albumin (Homo sapiens, UniProt P02768); assay: Protein binding to human serum albumin by HPLC analysis; type: ADME; settings: read-out: PB (converted)
albumin, sequence (P02768 whole entry): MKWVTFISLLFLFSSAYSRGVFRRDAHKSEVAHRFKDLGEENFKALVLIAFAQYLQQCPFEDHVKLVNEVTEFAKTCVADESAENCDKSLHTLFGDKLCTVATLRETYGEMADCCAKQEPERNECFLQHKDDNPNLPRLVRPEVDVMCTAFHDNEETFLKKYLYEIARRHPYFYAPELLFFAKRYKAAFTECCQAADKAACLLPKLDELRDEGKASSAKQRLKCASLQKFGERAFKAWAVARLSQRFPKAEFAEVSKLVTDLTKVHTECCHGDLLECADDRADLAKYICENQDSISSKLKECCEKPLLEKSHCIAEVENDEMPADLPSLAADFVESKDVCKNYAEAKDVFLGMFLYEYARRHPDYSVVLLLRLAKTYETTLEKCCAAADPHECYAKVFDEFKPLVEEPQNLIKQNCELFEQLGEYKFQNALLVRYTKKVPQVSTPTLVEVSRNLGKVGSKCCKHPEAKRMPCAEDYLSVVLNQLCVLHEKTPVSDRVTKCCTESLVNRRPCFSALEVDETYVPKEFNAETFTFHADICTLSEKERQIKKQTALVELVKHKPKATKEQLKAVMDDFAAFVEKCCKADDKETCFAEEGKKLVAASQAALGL

Mus musculus [4] = assay: Toxicity in C57BL/6 mouse model of electrolytic injury induced occlusive thrombus formation assessed as increase in tail bleeding time at 2.5 mg/kg, iv bolus administration; type: organism-based; settings: in vivo
Method in brief: (§2)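 Mouse tail bleeding assay after 2.5 mg/kg iv (n = 8) against vehicle, 0.01% DMSO (n = 8). Tail bleeding time recorded; blood loss quantified as absorbance of haemoglobin at 575 nm.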

[5] = Apparent oral bioavailability in Sprague-Dawley rat at 20 mg/kg administered via gavage by LC-MS analysis; type: ADME, organism-based; settings: in vivo, read-out: Fapp
Method in brief: (§3)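 Sprague Dawley rats, n=2 per route. Single dose: 3 mg/kg intravenous or 20 mg/kg oral. Plasma concentration followed over time. Half-life, volume of distribution, clearance, Tmax and oral bioavailability derived from the plasma concentration-time profiles.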

[6] = Effect on platelet translocation in human washed platelets at 0.1 to 5 uM; type: ADME, cell-based
[7] = Clearance in rat by LC-MS analysis relative to hepatic blood flow; type: ADME, Liver; settings: in vivo
Mus musculus [8] = assay: Toxicity in C57BL/6 mouse model of electrolytic injury induced occlusive thrombus formation assessed as excessive blood loss at 2.5 mg/kg, iv bolus administration; type: organism-based; settings: in vivo; method in brief: as §2
Platelet = assay: Antiplatelet activity against human washed platelets assessed as reduction in shear-induced stationary platelet adhesion to vWF matrix preincubated for 5 mins followed by blood perfusion after 4 mins; type: functional, cell-based
Method in brief: (§4)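 Human whole blood, anticoagulated, perfused over a vWf matrix at 1800 s^-1 for 4 min; stationary platelet adhesion scored. Vehicle DMSO 0.25% taken as 100%. Drug tested up to 5 µM. t test against 0.1 µM drug.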

[9] = molecular target: T2, Phosphatidylinositol 4,5-bisphosphate 3-kinase catalytic subunit beta isoform (Homo sapiens, UniProt P42338); assay: Inhibition of PI3Kbeta in human platelet-rich plasma assessed as suppression of ADP-induced platelet aggregation preincubated for 5 mins followed by ADP stimulation after 10 mins by light transmission aggregometric analysis
T2 sequence (P42338 whole entry, looked up, canonical isoform): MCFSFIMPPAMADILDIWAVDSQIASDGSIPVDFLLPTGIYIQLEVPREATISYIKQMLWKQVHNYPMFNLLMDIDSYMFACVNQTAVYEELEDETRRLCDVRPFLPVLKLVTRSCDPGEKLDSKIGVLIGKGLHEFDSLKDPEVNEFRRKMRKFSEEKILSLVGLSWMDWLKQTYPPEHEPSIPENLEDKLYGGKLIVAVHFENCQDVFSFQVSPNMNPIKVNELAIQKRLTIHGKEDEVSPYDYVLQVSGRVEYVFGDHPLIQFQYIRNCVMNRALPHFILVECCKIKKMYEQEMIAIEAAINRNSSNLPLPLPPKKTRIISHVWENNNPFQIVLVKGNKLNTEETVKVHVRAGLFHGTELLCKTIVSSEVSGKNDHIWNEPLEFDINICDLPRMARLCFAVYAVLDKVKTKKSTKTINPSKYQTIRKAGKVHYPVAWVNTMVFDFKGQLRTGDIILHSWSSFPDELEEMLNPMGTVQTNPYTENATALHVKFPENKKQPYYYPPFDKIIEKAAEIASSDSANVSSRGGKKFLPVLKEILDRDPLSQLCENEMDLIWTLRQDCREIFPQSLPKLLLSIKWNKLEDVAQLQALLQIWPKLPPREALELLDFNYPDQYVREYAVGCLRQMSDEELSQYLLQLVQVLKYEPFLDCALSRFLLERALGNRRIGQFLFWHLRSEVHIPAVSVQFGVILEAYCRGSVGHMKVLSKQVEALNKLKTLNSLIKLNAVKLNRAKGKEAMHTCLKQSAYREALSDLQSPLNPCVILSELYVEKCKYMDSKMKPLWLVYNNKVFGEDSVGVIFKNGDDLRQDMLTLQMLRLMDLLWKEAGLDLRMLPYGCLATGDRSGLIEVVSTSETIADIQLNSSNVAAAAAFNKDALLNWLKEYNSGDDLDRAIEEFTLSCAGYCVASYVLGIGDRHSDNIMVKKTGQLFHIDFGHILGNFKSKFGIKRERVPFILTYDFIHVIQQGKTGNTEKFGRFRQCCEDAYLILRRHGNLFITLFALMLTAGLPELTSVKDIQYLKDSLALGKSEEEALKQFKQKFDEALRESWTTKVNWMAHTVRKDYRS
Method in brief: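 Human platelet-rich plasma stimulated with ADP; aggregation measured over a concentration range of inhibitor, and IC50 taken from the dose-response curve.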

[10] = Intrinsic clearance in human liver microsomes at 1 uM after 60 mins in presence of NADPH by UPLC-MS analysis; type: ADME; settings: read-out: CLH
[11] = Aqueous solubility of compound at pH 6.5 by turbidimetric solubility assay; type: physicochemical; settings: buffer
[12] = Antiplatelet activity against human washed platelets assessed as shear-induced stationary platelet adhesion to vWF matrix at 1 to 5 uM preincubated for 5 mins followed by blood perfusion after 4 mins relative to control; type: functional; method in brief: as §4
[13] = Stability in Sprague-Dawley rat plasma at […] after 4 hrs by UPLC-MS analysis; type: ADME, cell-free
[14] = Effect on platelet tethering in human washed platelets at 0.1 to 5 uM; type: ADME, cell-based
[15] = Distribution constant, logD of compound at pH 3; type: physicochemical; settings: buffer
[16] = Intrinsic clearance in rat liver microsomes at 1 uM after 60 mins in presence of NADPH by UPLC-MS analysis; type: ADME; settings: read-out: CLH
[17] = Aqueous solubility of compound in saline; type: physicochemical; settings: buffer
[18] = Drug excretion in iv dosed rat urine by LC-MS analysis; type: ADME, organism-based; settings: read-out: Drug excretion
[19] = Aqueous solubility of compound at pH 2 by turbidimetric solubility assay; type: physicochemical; settings: buffer
[20] = molecular target: T2, Phosphatidylinositol 4,5-bisphosphate 3-kinase catalytic subunit beta isoform; assay: Inhibition of PI3Kbeta in human washed platelets assessed as suppression of ADP-induced platelet aggregation preincubated for 5 mins followed by ADP stimulation after 10 mins by light transmission aggregometric analysis
Method in brief: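 Washed human platelets in a conventional aggregometer. Aggregation induced by ADP; IC50 taken from the dose-response curve.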

[21] = Tmax in Sprague-Dawley rat at 20 mg/kg, po via gavage by LC-MS analysis; type: ADME, organism-based; settings: in vivo; method in brief: as §3
[22] = molecular target: T2, Phosphatidylinositol 4,5-bisphosphate 3-kinase catalytic subunit beta isoform; assay: Inhibition of PI3Kbeta in human washed platelets assessed as suppression of ADP-induced platelet aggregation at 0.5 uM preincubated for 5 mins followed by 25 uM ADP stimulation after 10 mins by light transmission aggregometric analysis
Method in brief: (§5)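 Washed human platelets in an aggregometer. Inhibitor at 0.5 µM. Aggregation induced by 5, 10 or 25 µM ADP; percent inhibition read.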

[23] = Distribution constant, logD of compound at pH 7.4; type: physicochemical; settings: buffer
[24] = molecular target: T2, Phosphatidylinositol 4,5-bisphosphate 3-kinase catalytic subunit beta isoform; assay: Inhibition of PI3Kbeta in human washed platelets assessed as suppression of ADP-induced integrin alpha2bbeta3 activation preincubated for 5 mins followed by ADP stimulation after 10 mins by OG-FNG-based FACS analysis
Method in brief: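 Washed human platelets stimulated with ADP (5 µM). Integrin αIIbβ3 activation read as Oregon-Green fibrinogen binding by flow cytometry. DMSO 0.25% control set as 100%. n = 3, mean ± SEM. t test against 0.001 µM drug.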

Rattus norvegicus = assay: Toxicity in Sprague-Dawley rat at 20 mg/kg, po administered via gavage or 3 mg/kg, iv; type: organism-based; settings: in vivo
[25] = Volume of distribution at steady state in Sprague-Dawley rat at 3 mg/kg, iv by LC-MS analysis; type: ADME, organism-based; settings: in vivo, read-out: Vdss; method in brief: as §3
[26] = Blood clearance in rat by LC-MS analysis; type: ADME, tissue-based; settings: whole blood
[27] = Plasma clearance in Sprague-Dawley rat at 3 mg/kg, iv by LC-MS analysis; type: ADME, organism-based; method in brief: as §3
[28] = Apparent half life in Sprague-Dawley rat at 3 mg/kg, iv by LC-MS analysis; type: ADME, organism-based; settings: in vivo, read-out: t1/2(app); method in brief: as §3
[29] = molecular target: T2, Phosphatidylinositol 4,5-bisphosphate 3-kinase catalytic subunit beta isoform; assay: Inhibition of PI3Kbeta in human washed platelets assessed as suppression of ADP-induced platelet aggregation at 0.5 uM preincubated for 5 mins followed by 5 to 10 uM ADP stimulation after 10 mins by light transmission aggregometric analysis; method in brief: as §5

## N[C@@H](Cc1ccccc1)C(=O)N1CCN(c2nc(N3CCOCC3)nc(-n3c(C(F)F)nc4ccccc43)n2)CC1
Mus musculus [1]
  Activity: Active
Mus musculus [2]
  Activity: Active
[3]
  inhibition: Dose-dependent effect
albumin
  fraction unbound: 0.03
Mus musculus [4]
  Activity: Non-Toxic
[5]
  bioavailability: 26%
[6]
  Activity: Non-Toxic
[7]
  CL: 60%
Mus musculus [8]
  Activity: Non-Toxic
Platelet
  inhibition: Dose-dependent effect
[9]
  inhibition: Dose-dependent effect
[10]
  microsomal CLint at 1 µM: 22 µL/min/mg
[11]
  solubility kinetic: 6.3 to 12.5 µg/mL (≈ 11.2 to 22.2 µM)
[12]
  inhibition (INH): <=60%
[13]
  Stability: Stable
[14]
  Activity: Non-Toxic
[15]
  logD: 3
[16]
  microsomal CLint at 1 µM: 43 µL/min/mg
[17]
  solubility: Soluble
[18]
  dose excreted: < 0.1%
[19]
  solubility kinetic: > 100 µg/mL
[20]
  inhibition: Dose-dependent effect
[21]
  Tmax: 1 to 4 h
[22]
  inhibition: 15%
[23]
  logD: 3.7
[24]
  inhibition: Dose-dependent effect
Rattus norvegicus
  Activity: Non-Toxic
[25]
  Vd: 8.6 L/kg
[26]
  clearance: 39 mL/min/kg
[27]
  clearance: 67 mL/min/kg
[28]
  half-life: 2.8 to 3 h
[29]
  inhibition: Active
